Assay results from the array DNA melting data of Ke et al. (doi:10.1101/2024.01.08.574731).

Columns and labels:
[1] = folding enthalpy; higher = less favourable; fluorescence melt of hairpins on a sequencing array, two-state fit; details: sodium 0.088 M
How it was run: (§1)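 Library hairpins on a sequenced MiSeq flow cell carried annealed Cy3 and quencher oligos, and their Cy3 fluorescence was imaged in 50 mM Na-HEPES pH 8.0 with 25 mM NaCl, in 2.5 °C steps up to 60 °C. Signals were normalised to Cy3 before quenching and to control constructs. Melting temperature and folding enthalpy were obtained from bootstrapped two-state fits, combined by inverse-variance weighting across four replicates, and the fitted temperatures were then raised by 9.35 °C to match UV melts.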

[2] = melting temperature; fluorescence melt of hairpins on a sequencing array, two-state fit, raised by 9.35 °C to match UV melts; details: sodium 0.088 M
How it was run: as §1

Sequence | folding enthalpy [1] [kcal/mol] | Tm [2] [°C]
GATCGTGTTGACGATC ((((((....)))))) | -29.3 | 57.4
GATCGTGTTTACGATC ((((((....)))))) | -41.4 | 57.5
GATCGTTAATACGATC ((((((....)))))) | -36.3 | 54.6
GATCGTTACACGATC ((((((...)))))) | -36.1 | 58.4
GATCGTTAGAACGATC ((((((....)))))) | -34.7 | 55.2
GATCGTTAGCACGATC ((((((....)))))) | -32.3 | 51.4
GATCGTTAGGACGATC ((((((....)))))) | -37.9 | 55.2
GATCGTTAGTACGATC ((((((....)))))) | -47.3 | 53.2
GATCGTTATCACGATC ((((((....)))))) | -42 | 52.7
GATCGTTGCACGATC ((((((...)))))) | -38.6 | 60.7
GATCGTTGCGACGATC ((((((....)))))) | -41.2 | 60.7
GATCGTTGGACGATC ((((((...)))))) | -35.1 | 54.8
GATCGTTGTCACGATC ((((((....)))))) | -40.9 | 54.9
GATCGTTTTTACGATC ((((((....)))))) | -44.7 | 56.9
GATCTAAAATAGATC ((((((...)))))) | -17.1 | 38.6
GATCTAAAGATAGATC ((((((....)))))) | -16.5 | 30.6
GATCTAACAGTAGATC ((((((....)))))) | -15.6 | 36.5
GATCTAACATAGATC ((((((...)))))) | -33.1 | 39.5

Sequence | folding enthalpy [1] [kcal/mol] | Tm [2] [°C]
GATCTAACCTTAGATC ((((((....)))))) | -39.6 | 42.2
GATCTAAGATAGATC ((((((...)))))) | -20.6 | 37.9
GATCTAAGCGTAGATC ((((((....)))))) | -27 | 36.9
GATCTAAGGTTAGATC ((((((....)))))) | -31.6 | 39.3
GATCTAATATAGATC ((((((...)))))) | -28.6 | 38.8
GATCTAATCGTAGATC ((((((....)))))) | -13.7 | 36.1
GATCTAATCTAGATC ((((((...)))))) | -28.2 | 38.8
GATCTAATGGTAGATC ((((((....)))))) | -27 | 35.4
GATCTAATTTAGATC ((((((...)))))) | -30.8 | 41.4
GATCTACAAGTAGATC ((((((....)))))) | -34.2 | 48.2
GATCTACAGTAGATC ((((((...)))))) | -38.7 | 39.3
GATCTACAGTTAGATC ((((((....)))))) | -29.3 | 38.3
GATCTACATCTAGATC ((((((....)))))) | -30.7 | 36.8
GATCTACCAATAGATC ((((((....)))))) | -25.6 | 38.1
GATCTACCCGTAGATC ((((((....)))))) | -42.1 | 50.8
GATCTACCCTAGATC ((((((...)))))) | -24.7 | 40.7
GATCTACCGGTAGATC ((((((....)))))) | -43.4 | 53.2
GATCTACGGTTAGATC ((((((....)))))) | -30.3 | 37.8
